Measured values published in ChEMBL document CHEMBL4229550, “An antimycobacterial pleuromutilin analogue effective against dormant bacilli” (Bioorg Med Chem, 2018).
Converted amounts (≈) assume the structure as drawn. The source made the active and inactive calls. The rule behind the calls is not given here.

Legend:
Escherichia coli [1] = assay: Bactericidal activity against Escherichia coli ATCC 10798 incubated for 24 hrs under aerobic condition by MABA; type: functional; settings: ATCC 10798, 24 h
Enterococcus faecalis [2] = assay: Bactericidal activity against Enterococcus faecalis ATCC 349 incubated for 24 hrs under aerobic condition by MABA; type: functional; settings: ATCC 349, 24 h
Streptococcus pneumoniae [3] = assay: Bactericidal activity against Streptococcus pneumoniae ATCC 6301 incubated for 24 hrs under aerobic condition by MABA; type: functional; settings: ATCC 6301, 24 h
[4] = tested on: Mycobacterium tuberculosis; assay: Bactericidal activity against replicating Mycobacterium tuberculosis H37Rv incubated for 15 days under aerobic condition by MABA; type: functional; settings: 360 h
Summary of the method: (§1)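 Mtb H37Rv grown in 7H9/OADC at 37 °C with shaking to OD600 0.5. The 0.5-OD culture is exposed aerobically to serial dilutions for 15 days at 37 °C. Resazurin (0.02% stock) is then added for 4 h at 37 °C with shaking.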

Escherichia coli [5] = assay: Inhibition of protein translation/transcription in Escherichia coli S30 cell extract using circular DNA with pBESTluc after 60 mins by luciferase reporter gene assay; type: functional; settings: 1 h
Summary of the method: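 E. coli S30 circular-DNA coupled transcription/translation kit with the pBESTluc template (firefly luciferase under the tac promoter). S30 extract, amino acids and premix are combined with compound in DMSO, and the reaction is started with DNA. Incubation is 60 min at 37 °C, stopped on ice, then luciferase luminescence is read.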

Staphylococcus aureus [6] = assay: Bactericidal activity against Staphylococcus aureus BAA 2094 incubated for 24 hrs under aerobic condition by MABA; type: functional; settings: BAA 2094, 24 h
Klebsiella pneumoniae [7] = assay: Bactericidal activity against Klebsiella pneumoniae ATCC 12019 incubated for 24 hrs under aerobic condition by MABA; type: functional; settings: ATCC 12019, 24 h
Staphylococcus aureus [8] = assay: Bactericidal activity against Staphylococcus aureus BAA 44 incubated for 24 hrs under aerobic condition by MABA; type: functional; settings: BAA 44, 24 h
Staphylococcus aureus [9] = assay: Antibacterial activity against Staphylococcus aureus ATCC 25923 incubated for 24 hrs under aerobic condition by MABA; type: functional; settings: ATCC 25923, 24 h, read-out: MIC100
Summary of the method: (§2)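 Mid-log cultures at OD 0.5 were exposed to serial dilutions under aerobic conditions at 37 °C for 24 h. Resazurin was then added from a 0.08% stock for 1 h. MIC100 was the lowest concentration where the dye stayed blue (pink means growth). Absorbance was also read at 570 and 600 nm.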

Staphylococcus aureus [10] = assay: Bactericidal activity against Staphylococcus aureus ATCC 25923 incubated for 24 hrs under aerobic condition by MABA; type: functional; settings: ATCC 25923, 24 h
[11] = tested on: Mycobacterium tuberculosis; assay: Antibacterial activity against replicating Mycobacterium tuberculosis H37Rv incubated for 15 days under aerobic condition by MABA; type: functional; settings: 360 h, read-out: MIC100; summary of the method: as §1
Staphylococcus aureus [12] = assay: Antibacterial activity against Staphylococcus aureus incubated for 24 hrs under aerobic condition by MABA; type: functional; settings: read-out: MIC100
Summary of the method: (§3)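 Resazurin was then added from a 0.08% stock for 1 h. MIC100 was the lowest concentration where the dye stayed blue (pink means growth). Absorbance was also read at 570 and 600 nm.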

Streptococcus pneumoniae [13] = assay: Antibacterial activity against Streptococcus pneumoniae ATCC 6301 incubated for 24 hrs under aerobic condition by MABA; type: functional; settings: ATCC 6301, 24 h, read-out: MIC100; summary of the method: as §2
Bacillus subtilis [14] = assay: Bactericidal activity against Bacillus subtilis ATCC 6051 incubated for 24 hrs under aerobic condition by MABA; type: functional; settings: ATCC 6051, 24 h
Enterococcus faecalis [15] = assay: Antibacterial activity against Enterococcus faecalis ATCC 349 incubated for 24 hrs under aerobic condition by MABA; type: functional; settings: ATCC 349, 24 h, read-out: MIC100; summary of the method: as §2
Staphylococcus aureus [16] = assay: Antibacterial activity against Staphylococcus aureus BAA 44 incubated for 24 hrs under aerobic condition by MABA; type: functional; settings: BAA 44, 24 h, read-out: MIC100; summary of the method: as §2
Acinetobacter baumannii [17] = assay: Bactericidal activity against Acinetobacter baumannii ATCC 19606 incubated for 24 hrs under aerobic condition by MABA; type: functional; settings: ATCC 19606 = CIP 70.34 = JCM 6841, 24 h
Staphylococcus aureus [18] = assay: Bactericidal activity against Staphylococcus aureus incubated for 24 hrs under aerobic condition by MABA; type: functional
Escherichia coli [19] = assay: Inhibition of protein translation/transcription in Escherichia coli S30 cell extract at 0.1 ug/ml using circular DNA with pBESTluc after 60 mins by luciferase reporter gene assay; type: functional
Summary of the method: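 Coupled transcription/translation used E. coli S30 extract, amino acid mix and premix, with the pBESTluc template carrying firefly luciferase under the tac promoter. Compounds were added in DMSO and reactions were started with DNA. Incubation was 60 min at 37 °C, stopped on ice, and luciferase was read after adding assay substrate.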

[20] = tested on: Mycolicibacterium smegmatis; assay: Bactericidal activity against Mycobacterium smegmatis ATCC 607 incubated for 48 hrs under aerobic condition by MABA; type: functional; settings: ATCC 607, 48 h
Streptococcus salivarius [21] = assay: Antibacterial activity against Streptococcus salivarius […] incubated for 24 hrs under aerobic condition by MABA; type: functional; settings: read-out: MIC100; summary of the method: as §3
Streptococcus salivarius [22] = assay: Bactericidal activity against Streptococcus salivarius ATCC 6301 incubated for 24 hrs under aerobic condition by MABA; type: functional; settings: ATCC 6301, 24 h
Staphylococcus aureus [23] = assay: Antibacterial activity against Staphylococcus aureus BAA 1683 incubated for 24 hrs under aerobic condition by MABA; type: functional; settings: BAA 1683, 24 h, read-out: MIC100; summary of the method: as §2
Enterococcus faecalis [24] = assay: Antibacterial activity against Enterococcus faecalis ATCC 19433 incubated for 24 hrs under aerobic condition by MABA; type: functional; settings: ATCC 19433, 24 h, read-out: MIC100; summary of the method: as §2
Escherichia coli [25] = assay: Antibacterial activity against Escherichia coli ATCC 10798 incubated for 24 hrs under aerobic condition by MABA; type: functional; settings: ATCC 10798, 24 h, read-out: MIC100; summary of the method: as §2
Enterococcus faecalis [26] = assay: Bactericidal activity against Enterococcus faecalis ATCC 19433 incubated for 24 hrs under aerobic condition by MABA; type: functional; settings: ATCC 19433, 24 h
Staphylococcus aureus [27] = assay: Antibacterial activity against Staphylococcus aureus BAA 2094 incubated for 24 hrs under aerobic condition by MABA; type: functional; settings: BAA 2094, 24 h, read-out: MIC100; summary of the method: as §3
Clostridioides difficile = assay: Bactericidal activity against Clostridium difficile ATCC 700057 incubated for 24 hrs […] by MABA; type: functional; settings: ATCC 700057, 24 h
Vero = assay: Cytotoxicity against African green monkey Vero cells assessed as reduction in cell viability after 72 hrs by MTT assay; type: cell-based; settings: Chlorocebus sabaeus
Summary of the method: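 Vero cells were grown in complete EMEM with 10% FBS and exposed for 72 h to 0.78–200 µg/mL. The medium was then swapped for phenol-red-free EMEM and MTT was added. Formazan absorbance was read at 570 nm to give IC50.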

Bacillus subtilis [28] = assay: Antibacterial activity against Bacillus subtilis ATCC 6051 incubated for 24 hrs under aerobic condition by MABA; type: functional; settings: ATCC 6051, 24 h, read-out: MIC100; summary of the method: as §2
Acinetobacter baumannii [29] = assay: Antibacterial activity against Acinetobacter baumannii ATCC 19606 incubated for 24 hrs under aerobic condition by MABA; type: functional; settings: ATCC 19606 = CIP 70.34 = JCM 6841, 24 h, read-out: MIC100; summary of the method: as §2
Staphylococcus aureus [30] = assay: Bactericidal activity against Staphylococcus aureus BAA 1683 incubated for 24 hrs under aerobic condition by MABA; type: functional; settings: BAA 1683, 24 h
[31] = tested on: Mycolicibacterium smegmatis; assay: Antibacterial activity against Mycobacterium smegmatis ATCC 607 incubated for 48 hrs under aerobic condition by MABA; type: functional; settings: ATCC 607, 48 h, read-out: MIC100
Summary of the method: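 Mid-log culture at OD 0.5 was incubated with serial dilutions aerobically at 37 °C for 48 h. Resazurin was then added from a 0.08% stock for 1 h. MIC100 was the lowest concentration that stayed blue; absorbance was also read at 570/600 nm.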

Klebsiella pneumoniae [32] = assay: Antibacterial activity against Klebsiella pneumoniae ATCC 12019 incubated for 24 hrs under aerobic condition by MABA; type: functional; settings: ATCC 12019, 24 h, read-out: MIC100; summary of the method: as §2
[33] = Selectivity index, ratio of IC50 for African green monkey Vero cells to MIC100 for replicating Mycobacterium tuberculosis H37Rv by MABA; type: toxicity; settings: read-out: Selectivity Index
Summary of the method: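 Vero cells are cultured in EMEM with 10% FBS and exposed for 72 h to 0.78–200 µg/mL. Medium is switched to phenol-red-free EMEM, MTT is added, and formazan is read at 570 nm to give IC50. The selectivity index is Vero IC50 divided by the MABA MIC.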

Question: For CC(=O)NC[C@H]1CN(c2ccc(N3CCOCC3)c(F)c2)C(=O)O1 [LINEZOLID], which MBC (Escherichia coli [1]) is on record?
Answer: > 25 µg/mL

Question: And the MBC (Enterococcus faecalis [2])?
Answer: > 25 µg/mL

Question: What about the MBC (Streptococcus pneumoniae [3]) of the same molecule?
Answer: > 25 µg/mL

Question: What about the MBC [4] of the same molecule?
Answer: 1.61 µg/mL (≈ 4.77 µM)

Question: And the IC50 (Escherichia coli [5])?
Answer: 0.05 µg/mL (≈ 0.148 µM)

Question: What about the MBC (Staphylococcus aureus [6]) of the same molecule?
Answer: > 25 µg/mL

Question: And the MBC (Klebsiella pneumoniae [7])?
Answer: > 25 µg/mL

Question: What about the MBC (Staphylococcus aureus [8]) of the same molecule?
Answer: > 25 µg/mL

Question: And the MIC (Staphylococcus aureus [9])?
Answer: > 25 µg/mL

Question: What about the MBC (Staphylococcus aureus [10]) of the same molecule?
Answer: > 25 µg/mL

Question: And the MIC [11]?
Answer: 0.6 µg/mL (≈ 1.78 µM)

Question: What about the MIC (Staphylococcus aureus [12]) of the same molecule?
Answer: 0.78 µg/mL (≈ 2.31 µM)

Question: And the MIC (Streptococcus pneumoniae [13])?
Answer: 25 µg/mL (≈ 74.1 µM)

Question: What about the MBC (Bacillus subtilis [14]) of the same molecule?
Answer: 6.25 µg/mL (≈ 18.5 µM)

Question: And the MIC (Enterococcus faecalis [15])?
Answer: > 25 µg/mL

Question: What about the MIC (Staphylococcus aureus [16]) of the same molecule?
Answer: > 25 µg/mL

Question: What about the MBC (Acinetobacter baumannii [17]) of the same molecule?
Answer: > 25 µg/mL

Question: And the MBC (Staphylococcus aureus [18])?
Answer: 1.56 µg/mL (≈ 4.62 µM)

Question: And the inhibition (Escherichia coli [19])?
Answer: Active

Question: What about the MBC [20] of the same molecule?
Answer: 0.8 µg/mL (≈ 2.37 µM)

Question: What about the MIC (Streptococcus salivarius [21]) of the same molecule?
Answer: 3.13 µg/mL (≈ 9.28 µM)

Question: What about the MBC (Streptococcus salivarius [22]) of the same molecule?
Answer: > 25 µg/mL

Question: What about the MIC (Staphylococcus aureus [23]) of the same molecule?
Answer: 12.5 µg/mL (≈ 37.1 µM)

Question: And the MIC (Enterococcus faecalis [24])?
Answer: 12.5 µg/mL (≈ 37.1 µM)

Question: And the MIC (Escherichia coli [25])?
Answer: 25 µg/mL (≈ 74.1 µM)

Question: What about the MBC (Enterococcus faecalis [26]) of the same molecule?
Answer: 25 µg/mL (≈ 74.1 µM)

Question: And the MIC (Staphylococcus aureus [27])?
Answer: > 25 µg/mL

Question: And the MBC (Clostridioides difficile)?
Answer: 3.13 µg/mL (≈ 9.28 µM)

Question: And the IC50 (Vero)?
Answer: > 200 µg/mL

Question: What about the MIC (Bacillus subtilis [28]) of the same molecule?
Answer: 3.13 µg/mL (≈ 9.28 µM)

Question: And the MIC (Acinetobacter baumannii [29])?
Answer: > 25 µg/mL

Question: And the MBC (Staphylococcus aureus [30])?
Answer: 25 µg/mL (≈ 74.1 µM)

Question: What about the MIC [31] of the same molecule?
Answer: 0.2 µg/mL (≈ 0.593 µM)

Question: What about the MIC (Klebsiella pneumoniae [32]) of the same molecule?
Answer: 25 µg/mL (≈ 74.1 µM)

Question: And the selectivity ratio [33]?
Answer: > 333
